Measured values reported in ChEMBL document CHEMBL2346664, “Synthesis, characterization and in vitro anticancer evaluation of novel 1,2,4-triazolin-3-one derivatives” (2013).

Experiments:
Type in all cases: functional
SF-268 = assay: Growth inhibition of human SF268 cells assessed as cell growth at 10 '-4 M after 48 hrs by sulforhodamine B assay; conditions: SF-268, 48 h, read-out: Activity
NCI-H460 = assay: Growth inhibition of human NCI-H460 cells assessed as cell growth at 10 '-6 M after 48 hrs by sulforhodamine B assay; conditions: NCI-H460, 48 h, read-out: Activity
M14 = assay: Growth inhibition of human M14 cells assessed as growth inhibition at 10 uM after 48 hrs by sulforhodamine B assay; conditions: M14, 48 h, read-out: GI
NCI-H522 [1] = assay: Growth inhibition of human NCI-H522 cells assessed as cell growth at 10 '-5 M after 48 hrs by sulforhodamine B assay; conditions: NCI-H522, 48 h, read-out: Activity
HOP-62 [2] = assay: Growth inhibition of human HOP62 cells assessed as cell growth at 10 '-4 M after 48 hrs by sulforhodamine B assay; conditions: HOP-62, 48 h, read-out: Activity
HOP-92 = assay: Growth inhibition of human HOP92 cells after 48 hrs by sulforhodamine B assay; conditions: HOP-92, 48 h
In short: (§1)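 NCI 60-cell-line five-dose screen. Cells were plated at 5,000–40,000/well by doubling time and grown 24 h at 37 °C, 5% CO2. Time-zero plates were TCA-fixed. Drug from DMSO stock was tested at 0.01, 0.1, 1, 10 and 100 µM final for 48 h continuous exposure. Read-out was SRB at 515 nm. GI50 is the concentration giving 50% reduction in net protein increase versus untreated control.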

IGROV-1 = assay: Growth inhibition of human IGROV1 cells after 48 hrs by sulforhodamine B assay; conditions: IGROV-1, 48 h; in short: as §1
MOLT-4 = assay: Growth inhibition of human MOLT4 cells assessed as cell growth at 10 '-7 M after 48 hrs by sulforhodamine B assay; conditions: MOLT-4, 48 h, read-out: Activity
TK-10 = assay: Growth inhibition of human TK10 cells assessed as cell growth at 10 '-6 M after 48 hrs by sulforhodamine B assay; conditions: TK-10, 48 h, read-out: Activity
[3] = Growth inhibition of human HCC2998 cells assessed as cell growth at 10 '-6 M after 48 hrs by sulforhodamine B assay; conditions: HCC 2998, 48 h, read-out: Activity
SNB-75 = assay: Growth inhibition of human SNB75 cells assessed as growth inhibition at 10 uM after 48 hrs by sulforhodamine B assay; conditions: SNB-75, 48 h, read-out: GI
HCT-15 = assay: Growth inhibition of human HCT15 cells after 48 hrs by sulforhodamine B assay; conditions: HCT-15, 48 h; in short: as §1
MCF7 = assay: Growth inhibition of human MCF7 cells assessed as cell growth at 10 '-4 M after 48 hrs by sulforhodamine B assay; conditions: MCF7, 48 h, read-out: Activity
OVCAR-5 [4] = assay: Growth inhibition of human OVCAR5 cells assessed as cell growth at 10 '-5 M after 48 hrs by sulforhodamine B assay; conditions: OVCAR-5, 48 h, read-out: Activity
OVCAR-3 [5] = assay: Growth inhibition of human OVCAR3 cells assessed as growth inhibition at 10 uM after 48 hrs by sulforhodamine B assay; conditions: OVCAR-3, 48 h, read-out: GI
OVCAR-3 [6] = assay: Growth inhibition of human OVCAR3 cells assessed as cell growth at 10 '-8 M after 48 hrs by sulforhodamine B assay; conditions: OVCAR-3, 48 h, read-out: Activity
HOP-62 [7] = assay: Growth inhibition of human HOP62 cells assessed as cell growth at 10 '-8 M after 48 hrs by sulforhodamine B assay; conditions: HOP-62, 48 h, read-out: Activity
SF-539 = assay: Growth inhibition of human SF539 cells after 48 hrs by sulforhodamine B assay; conditions: SF-539, 48 h
NCI-H522 [8] = assay: Growth inhibition of human NCI-H522 cells assessed as growth inhibition at 10 uM after 48 hrs by sulforhodamine B assay; conditions: NCI-H522, 48 h, read-out: GI
SK-MEL-28 = assay: Growth inhibition of human SK-MEL-28 cells assessed as cell growth at 10 '-6 M after 48 hrs by sulforhodamine B assay; conditions: SK-MEL-28, 48 h, read-out: Activity
OVCAR-4 = assay: Growth inhibition of human OVCAR4 cells assessed as cell growth at 10 '-8 M after 48 hrs by sulforhodamine B assay; conditions: OVCAR-4, 48 h, read-out: Activity
[9] = Growth inhibition of human Hs 578T cells assessed as cell growth at 10 '-8 M after 48 hrs by sulforhodamine B assay; conditions: read-out: Activity
NCI-H23 = assay: Growth inhibition of human NCI-H23 cells assessed as cell growth at 10 '-5 M after 48 hrs by sulforhodamine B assay; conditions: NCI-H23, 48 h, read-out: Activity
HT-29 = assay: Growth inhibition of human HT-29 cells assessed as cell growth at 10 '-6 M after 48 hrs by sulforhodamine B assay; conditions: HT-29, 48 h, read-out: Activity
OVCAR-5 [10] = assay: Growth inhibition of human OVCAR5 cells assessed as growth inhibition at 10 uM after 48 hrs by sulforhodamine B assay; conditions: OVCAR-5, 48 h, read-out: GI
DU-145 = assay: Growth inhibition of human DU145 cells assessed as cell growth at 10 '-6 M after 48 hrs by sulforhodamine B assay; conditions: DU-145, 48 h, read-out: Activity
MDA-MB-231 = assay: Growth inhibition of human MDA-MB-231 cells assessed as cell growth at 10 '-6 M after 48 hrs by sulforhodamine B assay; conditions: MDA-MB-231, 48 h, read-out: Activity
786-0 = assay: Growth inhibition of human 786-0 cells assessed as cell growth at 10 '-4 M after 48 hrs by sulforhodamine B assay; conditions: 786-0, 48 h, read-out: Activity
In short: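 Percent growth at each of the five concentrations of the 48 h continuous-exposure NCI SRB screen. Drug stocks were in DMSO at 400× the top final concentration and diluted in medium with gentamicin. Growth was calculated as [(Ti-Tz)/(C-Tz)]×100 when Ti ≥ Tz, or [(Ti-Tz)/Tz]×100 when Ti < Tz. Tz plates were fixed at drug addition; untreated wells served as control. Absorbance was read at 515 nm.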

SF-295 = assay: Growth inhibition of human SF295 cells assessed as cell growth at 10 '-6 M after 48 hrs by sulforhodamine B assay; conditions: SF-295, 48 h, read-out: Activity
KM12 = assay: Growth inhibition of human KM12 cells assessed as cell growth at 10 '-6 M after 48 hrs by sulforhodamine B assay; conditions: KM12, 48 h, read-out: Activity
U-251 = assay: Growth inhibition of human U251 cells assessed as cell growth at 10 '-7 M after 48 hrs by sulforhodamine B assay; conditions: U-251, 48 h, read-out: Activity
[11] = read-out: LD50 (the source's name)

Work on Cc1cc(=O)oc2cc(OCCn3c(C)nn(-c4ccc(Cl)cc4)c3=O)ccc12 yielded a growth at 100 µM (SF-268) of 36%, a growth at 1 µM (NCI-H460) of 83% and an inhibition of growth at 10 µM (M14) of 85.3%. The growth at 10 µM (NCI-H522 [1]) was 24%, the growth at 100 µM (HOP-62 [2]) was -8% and the GI50 (HOP-92) was 1610 nM. For the same molecule, the TGI (HOP-92) was over 1000 nM, the CC50 (HOP-92; [11]) was over 1000 nM and the GI50 (IGROV-1) was 3.5 µM. The TGI (IGROV-1) was over 1000 nM, the growth at 0.1 µM (MOLT-4) was 109% and the growth at 1 µM (TK-10) was 114%. It also gave a growth at 1 µM [3] of 76%, an inhibition of growth at 10 µM (SNB-75) of 79.6% and a GI50 (HCT-15) of 3.2 µM. For the same molecule, the TGI (HCT-15) was over 1000 nM, the CC50 (HCT-15; [11]) was over 1000 nM and the growth at 100 µM (MCF7) was 21%. For the same molecule, the growth at 10 µM (OVCAR-5 [4]) was 53%, the inhibition of growth at 10 µM (OVCAR-3 [5]) was 85.2% and the growth at 0.01 µM (OVCAR-3 [6]) was 111%. It also gave a growth at 0.01 µM (HOP-62 [7]) of 101%, a GI50 (SF-539) of 4.06 µM and a TGI (SF-539) of 4.74 µM. The CC50 (SF-539; [11]) was over 1000 nM, the inhibition of growth at 10 µM (NCI-H522 [8]) was 82.8% and the growth at 1 µM (SK-MEL-28) was 67%. The growth at 0.01 µM (OVCAR-4) was 100%, the growth at 0.01 µM [9] was 88% and the growth at 10 µM (NCI-H23) was 32%. It also gave a growth at 1 µM (HT-29) of 100%, an inhibition of growth at 10 µM (OVCAR-5 [10]) of 61.2% and a growth at 1 µM (DU-145) of 96%. It also gave a growth at 1 µM (MDA-MB-231) of 66%, a growth at 100 µM (786-0) of 15% and a growth at 1 µM (SF-295) of 74%. It also gave a growth at 1 µM (KM12) of 58% and a growth at 0.1 µM (U-251) of 97%.
